These results are taken from ChEMBL document CHEMBL3085732, “Synthesis and pharmacological evaluation of aminothiazolomorphinans at the mu and kappa opioid receptors” (J Med Chem, 2013).

Activity calls are given as the source filed them.

Data set [1] addresses T1, Mu-type opioid receptor (Homo sapiens, UniProt P35372). In words: Antagonist activity at human mu opioid receptor transfected in CHO cells assessed as inhibition of […] [35S]GTPgammaS binding after 60 mins by scintillation counting analysis relative to control. It is filed as functional, cell-based. A general note: Binding of GTPγS marks nucleotide exchange on a G protein.

Data set [2] has as its target T2, Kappa-type opioid receptor (Homo sapiens, UniProt P41145). In words: Agonist activity at human kappa opioid receptor transfected in CHO cells assessed as stimulation of [35S]GTPgammaS binding after 60 mins by scintillation counting analysis relative to control. It is filed as functional, cell-based. The gist of the method: (§1)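 Membranes from CHO cells stably expressing human KOR (15 μg protein/tube) or MOR (7.5 μg protein/tube) were incubated for 60 min at 30 °C with 12 compound concentrations, 3 μM GDP and […] [35S]GTPγS. Nonspecific binding used 10 μM GTPγS. Filtration, scintillation counting; % stimulation over basal. ≥3 experiments, triplicate.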

Data set [3] has as its target T1, Mu-type opioid receptor. Briefly: Antagonist activity at human mu opioid receptor transfected in CHO cells assessed as inhibition of DAMGO-induced [35S]GTPgammaS binding after 60 mins by scintillation counting analysis relative to control. It counts as functional, cell-based. Summed up:
(§2)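 Membranes from CHO cells expressing human MOR (7.5 μg protein/tube) were incubated with test compound plus 200 nM DAMGO, 3 μM GDP and […] [35S]GTPγS. Incubation was 60 min at 30 °C in Tris/MgCl2/NaCl/EGTA buffer, pH 7.4. Bound label was measured by filtration and scintillation counting. At least 3 experiments, each in triplicate.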

Data set [4] concerns the target T1, Mu-type opioid receptor. In words: Agonist activity at human mu opioid receptor transfected in CHO cells assessed as stimulation of [35S]GTPgammaS binding after 60 mins by scintillation counting analysis relative to control. It is filed as functional, cell-based. The gist of the method:
as §1

The target of data set [5] is T2, Kappa-type opioid receptor. Briefly: Agonist activity at human kappa opioid receptor transfected in CHO cells assessed as stimulation of [35S]GTPgammaS binding after 60 mins by scintillation counting analysis. It counts as functional, cell-based. The gist of the method: as §1
Data set [6] deals with T1, Mu-type opioid receptor. Briefly: Antagonist activity at human mu opioid receptor transfected in CHO cells assessed as inhibition of DAMGO-induced [35S]GTPgammaS binding after 60 mins by scintillation counting analysis. It counts as functional, cell-based. Summed up: as §2
For data set [7], the target named is T1, Mu-type opioid receptor. In words: Agonist activity at human mu opioid receptor transfected in CHO cells assessed as stimulation of [35S]GTPgammaS binding after 60 mins by scintillation counting analysis. It counts as functional, cell-based. The gist of the method: as §1
Data set [8] is filed under the species Homo sapiens. Briefly: Selectivity ratio of Ki for human delta opioid receptor to Ki for human kappa opioid receptor.
For data set [9], the species on record is Homo sapiens. Briefly: Selectivity ratio of Ki for human mu opioid receptor to Ki for human kappa opioid receptor.
Data set [10] has as its target Delta-type opioid receptor (Homo sapiens, UniProt P41143). In words: Displacement of [3H]-naltrindole from human delta opioid receptor transfected in CHO cells after 3 hrs. It is filed as cell-based. A general note: In a radioligand displacement assay an active substance lowers the binding of a labelled ligand.
Data set [11] deals with T2, Kappa-type opioid receptor. Briefly: Displacement of [3H]-U69593 from human kappa opioid receptor transfected in CHO cells after 60 mins. It is filed as cell-based.
The target of data set [12] is T1, Mu-type opioid receptor. In words: Displacement of [3H]-DAMGO from human mu opioid receptor transfected in CHO cells after 60 mins. It is filed as cell-based.
In data set [13] the test system is Rattus norvegicus. Briefly: Reduction of reward potentiation effect of cocaine in ip dosed Sprague-Dawley rat assessed as blockade of cocaine-madiated reduction of intracranial self-stimulation threshold administered for 15 mins prior to cocaine challenge measured 15 mins post dose and 1 hr post cocaine challenge. It counts as functional, organism-based. The gist of the method:
(§3)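 Male Sprague-Dawley rats carried medial forebrain bundle electrodes and were trained by the rate-frequency method to stable thresholds (n=6/cohort). Baseline came from three 15-min functions. Test drug was given i.p. in increasing doses: 0, 0.5, 1.0, 2.0 mg/kg, or 0, 3.0, 10.0, 30.0 mg/kg. […] Data were expressed as 100 × post/pre.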

Data set [14] deals with Rattus norvegicus. Briefly: Toxicity in Sprague-Dawley rat assessed as suppression of intracranial self-stimulation reward function at 4 mg/kg, ip measured over 15 to 60 mins. The arrangement: dose 4 mg/kg, route intraperitoneal. It counts as organism-based. The conditions noted are these: in vivo. The gist of the method:
(§4)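 Male Sprague-Dawley rats with lateral hypothalamic medial forebrain bundle electrodes were given test drug i.p. in increasing doses (n=6/cohort). One series was 0–4.0 mg/kg in 20% DMSO/water; the other was 1.0–30.0 mg/kg in 0.9% saline. ICSS thresholds and maximum response rates were measured over four 15-min rate-frequency trials after baseline. Results were expressed as 100 × post/pre-treatment.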

The test system of data set [15] is Rattus norvegicus. In words: Toxicity in Sprague-Dawley rat assessed as suppression of intracranial self-stimulation reward function at 0.25 to 2 mg/kg, ip measured for 1 hr. It is filed as organism-based. As to conditions: in vivo. The arrangement: dose 0.25-2 mg/kg, route intraperitoneal. Summed up:
as §4

Data set [16] deals with Rattus norvegicus. Briefly: Toxicity in Sprague-Dawley rat assessed as suppression of intracranial self-stimulation reward function at 1 to 30 mg/kg, ip measured for 1 hr. The arrangement: dose 1-30 mg/kg, route intraperitoneal. It counts as organism-based. As to conditions: in vivo. Summed up:
as §4

Data set [17] has as its system Rattus norvegicus. Briefly: Reduction of reward potentiation effect of cocaine in ip dosed Sprague-Dawley rat assessed as blockade of cocaine-madiated reduction of intracranial self-stimulation threshold at 3 to 30 mg/kg administered for 15 mins prior to cocaine challenge measured 15 mins post dose and 1 hr post cocaine challenge. It counts as functional, organism-based. The gist of the method:
as §3

Chain of Delta-type opioid receptor (P41143 whole entry): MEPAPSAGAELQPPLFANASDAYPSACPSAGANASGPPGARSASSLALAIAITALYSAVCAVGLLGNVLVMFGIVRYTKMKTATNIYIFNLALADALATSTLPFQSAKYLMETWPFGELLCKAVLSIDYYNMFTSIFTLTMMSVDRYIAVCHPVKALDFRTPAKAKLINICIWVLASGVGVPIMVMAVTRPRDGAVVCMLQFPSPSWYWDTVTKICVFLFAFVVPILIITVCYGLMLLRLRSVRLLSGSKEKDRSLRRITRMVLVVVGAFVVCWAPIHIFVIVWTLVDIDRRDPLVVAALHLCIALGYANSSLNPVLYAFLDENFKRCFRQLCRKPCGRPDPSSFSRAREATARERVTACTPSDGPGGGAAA
T2 sequence (P41145 whole entry): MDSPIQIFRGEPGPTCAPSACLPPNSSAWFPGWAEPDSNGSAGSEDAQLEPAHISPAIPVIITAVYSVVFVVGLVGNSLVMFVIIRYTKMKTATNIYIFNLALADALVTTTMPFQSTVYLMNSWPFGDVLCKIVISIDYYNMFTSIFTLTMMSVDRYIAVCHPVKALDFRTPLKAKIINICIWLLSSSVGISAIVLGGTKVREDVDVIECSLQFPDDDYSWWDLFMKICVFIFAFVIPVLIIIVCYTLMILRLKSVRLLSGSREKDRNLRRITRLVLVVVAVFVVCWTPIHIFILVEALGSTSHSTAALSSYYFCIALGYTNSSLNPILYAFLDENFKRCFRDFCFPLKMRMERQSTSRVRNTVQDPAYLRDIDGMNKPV
T1 sequence (P35372 whole entry): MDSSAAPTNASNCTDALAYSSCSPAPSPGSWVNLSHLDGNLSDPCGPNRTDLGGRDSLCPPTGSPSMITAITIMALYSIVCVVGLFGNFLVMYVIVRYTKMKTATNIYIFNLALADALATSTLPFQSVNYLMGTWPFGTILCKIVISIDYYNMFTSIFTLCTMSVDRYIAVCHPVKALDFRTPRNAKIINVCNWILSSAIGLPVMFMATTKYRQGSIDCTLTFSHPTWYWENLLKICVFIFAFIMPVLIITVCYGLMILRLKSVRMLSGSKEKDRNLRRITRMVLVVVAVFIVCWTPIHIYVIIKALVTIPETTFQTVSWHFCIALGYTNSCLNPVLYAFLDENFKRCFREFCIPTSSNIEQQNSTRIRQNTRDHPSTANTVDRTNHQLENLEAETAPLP

Turning to `COc1ccc2c(c1)[C@]13CCN(CC4CC4)[C@H](C2)[C@@H]1Cc1sc(N)nc1C3`, in data set [1], the Imax entry is “inactive”. Also, the figures for the Emax in [2] and in data set [4] were 140% and 24%, respectively. In data set [3], the Imax was found to be 69%. In addition, the EC50 (usually the concentration needed to bring the measured effect to its halfway point) in [5] came to 49 nM; in data set [7] it was 39 nM. Besides, the IC50 (in general, the concentration that gives 50% inhibition) in data set [6] is 640 nM. Also, the Ratio Ki in [8] turned out to be 6.8; in [9] it was 3.5. Also, the inhibition constant Ki (commonly the dissociation constant of the complex between target and ligand, obtained from inhibition or displacement) in data set [10] stood at 13 nM; in [11], 1.9 nM; in data set [12], 6.7 nM.

In the case of `Oc1ccc2c(c1)[C@@]13CCCC[C@H]1[C@@H](C2)N(CC1CCC1)CC3` [BUTORPHAN], the Activity entry in [13] was “Dose-dependent effect”; in [14], “Toxic”; in data set [15], “Non-toxic”.

As for `CNc1nc2c(s1)C[C@H]1[C@H]3Cc4ccc(OC)cc4[C@@]1(CCN3CC1CC1)C2`, the Imax result in [1] was “inactive”. Besides, the values for the maximal response (Emax) in [2] and in data set [4] were 140% and 28%, respectively. The Imax in data set [3] was 76%. The EC50 in data set [5] came to 97 nM; in data set [7], 51 nM. For the same molecule, in data set [6], the IC50 is 650 nM. In addition, the Ratio Ki in data set [8] is 0.44; in [9], 2.7. In addition, the Ki amounted to 1.6 nM in [10], 3.6 nM in [11] and 9.6 nM in data set [12].

As for `CNc1nc2c(s1)C[C@H]1[C@H]3Cc4ccc(O)cc4[C@@]1(CCN3CC1CC1)C2`, the Imax in [1] was determined as 27%; in data set [3] it was 76%. In addition, the Emax (commonly the greatest response seen or fitted, relative to the assay's reference) is 85% in [2] and 25% in data set [4]. The values for the EC50 in [5] and in [7] were 1.3 nM and 0.52 nM, respectively. Further, the IC50 in data set [6] came out at 2.5 nM. In addition, the Ratio Ki is 5.1 in data set [8] and 1.7 in data set [9]. Further, the Ki turned out to be 0.43 nM in data set [10], 0.084 nM in data set [11] and 0.14 nM in data set [12].

In the case of `Nc1nc2cc3c(cc2s1)C[C@@H]1[C@@H]2CCCC[C@]32CCN1CC1CC1`, the Imax entry in data set [1] was “inactive”.

For the molecule `Nc1nc2c(s1)C[C@H]1[C@H]3Cc4ccc(O)cc4[C@@]1(CCN3CC1CC1)C2`, the Imax in data set [1] was 49%. Further, the Emax in data set [2] was determined as 59%. Further, in data set [16], the Activity result is recorded as “Non-toxic”. Moreover, the EC50 in data set [5] was determined as 0.61 nM. Also, in data set [17], the result was inactive.

Take `COc1ccc2c(c1)[C@]13CCN(CC4CC4)[C@H](C2)[C@@H]1Cc1sc(NC(C)=O)nc1C3`: the Imax entry in data set [1] was “inactive”. The values for the Emax in data set [2] and in data set [4] were 120% and 47%, respectively. The Imax in data set [3] is 60%. The EC50 in [5] turned out to be 140 nM; in data set [7] it was 80 nM. Moreover, in [6], the IC50 amounted to 500 nM. In addition, the Ratio Ki in data set [8] turned out to be 0.51; in data set [9], 0.73. The figures for the Ki in data set [10], in data set [11] and in data set [12] were 4.6 nM, 9 nM and 6.6 nM, respectively.
